Source: PubChem
The list is not random: actives were taken first. Their share in the collection is about 2.6%.
SENP1 FRET inh: blocks the human SENP1 SUMO protease catalytic domain | recombinant SENP1 catalytic domain, CyPet-SUMO1-YPet FRET cleavage | 0.21% of 360,000 active | inhibition, % at 10 µM | Q9P0U3 | AID 624204;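 active = inhibition at least 30% at 10 µM, raw YFP signal under a set limit, fluorescence ratio 0.5 to 1.5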
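Assay system: hSENP1 catalytic domain, recombinant. Amount: SENP1 enzyme, 20 pM final. Schedule: 50 min reaction, RT, dark. Technique: FRET, CFP and YFP emission. Control set: no-enzyme wells low, DMSO-plus-enzyme wells high control.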
SENP8 block-1: inhibitors of human SENP8 protease | Q96LD8 | recombinant SENP8, Nedd8 substrate fluorescence | inhibition, % at 20 µM | 0.64% of 360,000 active; in the data active = inhibition mostly above about 40%, no sharp cut-off; inactive = mostly below about 27%
SENP7 inh: blocks the human protease SENP7. Q9BQF6. recombinant SENP7, Z-RLRGG-aminoluciferin luminescence, 40 min. inhibition, % at 5 µM. 1.5% of 330,000 active. AID 434973;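 active = inhibition above about 50% at the single test dose, limit read from the data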
UCH37 DUB inh: blocks the human deubiquitinase UCH37 | Q9Y5K5 | purified proteasome/UCH37, Ub-AMC cleavage fluorescence | inhibition, % (concentration not given with the values) | 0.33% of 330,000 active | AID 588478;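 active = mean inhibition over replicate wells above about 20%, limit read from the data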
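Test system – human UCH37 enzyme supplied as purified proteasome complex · Incubation – 30 min preincubation with enzyme, 25 min cleavage at room temperature · Detection – AMC fluorescence from Ub-AMC cleavage, excitation 355 nm, emission 460 nm · Benchmarks – no-proteasome wells (full inhibition) and compound-free wells (no inhibition)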
SENP6 block: inhibitors of human SENP6 protease; AID 2599; inhibition, % at 10 µM; Q9GZR1; Recombinant SENP6 catalytic domain, aminoluciferin luminescence; 1.8% of 330,000 active;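 active = inhibition above about 50% at the single tested dose, limit read from the data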
Target sequence (Q9GZR1 628-1112 limits assumed): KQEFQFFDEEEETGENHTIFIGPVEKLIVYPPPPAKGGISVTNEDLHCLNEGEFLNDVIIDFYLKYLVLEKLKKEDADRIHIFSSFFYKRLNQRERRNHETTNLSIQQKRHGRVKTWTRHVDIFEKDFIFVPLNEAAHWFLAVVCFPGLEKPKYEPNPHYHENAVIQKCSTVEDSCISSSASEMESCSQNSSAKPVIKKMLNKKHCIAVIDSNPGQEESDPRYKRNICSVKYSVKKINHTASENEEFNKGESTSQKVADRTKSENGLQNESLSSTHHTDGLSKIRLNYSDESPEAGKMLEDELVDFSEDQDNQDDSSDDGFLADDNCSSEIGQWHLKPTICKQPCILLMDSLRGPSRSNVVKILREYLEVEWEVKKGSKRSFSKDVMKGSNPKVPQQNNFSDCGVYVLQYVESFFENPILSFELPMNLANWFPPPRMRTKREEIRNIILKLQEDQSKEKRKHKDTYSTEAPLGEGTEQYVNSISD
SENP8 block-2: SENP8 protease inhibition. Q96LD8. purified SENP8, Z-RLRGG-aminoluciferin cleavage, luminescence. inhibition, % at 10 µM. 1.2% of 330,000 active; in the data active = inhibition above about 50%
SENP1 inh conf: confirmation of human SENP1 SUMO protease inhibitors | shares compounds with SENP1 FRET inh | recombinant SENP1, CyPet-SUMO1-YPet FRET cleavage | inhibition, % at 10 µM | 34% of 520 active | AID 651678; in the data active = inhibition mostly above about 35%, no sharp cut-off; inactive = mostly below about 32%
SENP1 kin conf: confirmation of human SENP1 SUMO protease inhibitors, kinetic; shares compounds with SENP1 FRET inh; recombinant SENP1, CyPet-SUMO1-YPet FRET kinetic cleavage; inhibition, % at 10 µM; 26% of 520 active; in the data active = inhibition mostly above about 32%, no sharp cut-off; inactive = mostly below about 29%
Hits are given with their value; – = inactive; · = no result shown.

SMILES | SENP1 FRET inh | SENP8 block-1 | SENP7 inh | UCH37 DUB inh | SENP6 block | SENP8 block-2 | SENP1 inh conf | SENP1 kin conf
CC(=NNc1nc2ccccc2[nH]1)c1ccc2c(c1)OCO2 | · | · | · | – | · | · | · | ·
O=C(Nc1cc([N+](=O)[O-])ccc1F)c1cccs1 | – | – | – | – | – | – | · | ·
C=CCn1c(SCC(=O)Nc2ccccc2)nc2scc(-c3cccs3)c2c1=O | – | – | – | – | – | – | · | ·
CCCCc1noc2c1C(=NO)CC(c1ccccc1)C2 (stereo not drawn) | · | · | · | – | · | · | · | ·
CC1(C)CC(=NO)C(C(O)c2cccc([N+](=O)[O-])c2)C(C)(C)N1 (stereo not drawn) | · | · | · | – | · | · | · | ·
Cc1cc2c(nn1)CCCC2=NO | · | · | · | – | · | · | · | ·
COc1ccccc1/C=C/C(=O)NCC(=O)NN=Cc1ccccc1[N+](=O)[O-] | · | · | · | – | · | · | · | ·
CC(=O)c1ccc(NC(=O)c2ccc3snnc3c2)cc1 | – | – | – | – | – | – | · | ·
CCOc1ccccc1NC(=O)c1cc(C(=O)c2cc(OC)ccc2O)coc1=N | 46 | – | – | – | – | – | – | –
COc1ccc(NC2=Nc3cccc4cccc2c34)cc1 | 77 | – | – | – | – | – | 57 | –
CCC(=O)NN=C(C)CC(=O)Nc1ccc(Cl)cc1 | · | · | · | – | · | · | · | ·
CC(=NNC(=O)c1ccc(OC2CCCC2)cc1)c1ccc(C)s1 | · | · | · | – | · | · | · | ·
N#CCSc1ccccc1NC(=O)COC(=O)Cc1c[nH]c2ccccc12 | 43 | – | – | – | – | – | – | –
CCCCn1c(NC(=O)c2ccco2)c(S(=O)(=O)c2ccc(C)cc2)c2nc3ccccc3nc21 | – | – | · | – | · | · | · | ·
CCOC(=O)/C=C/c1cccc(C)c1O | 32 | – | · | · | · | · | – | 37
COc1ccc(N(C)C(=O)Nc2ccc3nsnc3c2)cc1 | 56 | – | · | – | · | · | – | –
CC(C)Oc1cccc(C(=O)NC(=S)Nc2ccc3c4c(cccc24)CC3)c1 | 37 | – | – | – | – | – | – | –
O=C1CCC[C@@H]2C[C@@]3(C[C@@H]4CCN1[C@H]24)Nc1cc([N+](=O)[O-])ccc1NC3=NC1CCCCC1 | 70 | – | · | · | · | · | – | –
C=CCOCCN1C(=O)C2C(c3ccccc3)C=CC(c3ccccc3)C2C1=O (stereo not drawn) | 66 | – | – | – | – | – | 76 | 61
Cc1[nH]n(-c2ccccc2)c(=O)c1C=NNC(=O)c1cccc(F)c1 | · | · | · | – | · | · | · | ·
CCn1c(/C=C/c2cc(Br)ccc2O)nc2ccccc2c1=O | 78 | – | – | – | – | – | 36 | –
CCOC(=O)c1ccc(-c2ccc(C=NNC(=O)CN(c3ccccc3Br)S(C)(=O)=O)o2)cc1 | · | · | · | – | · | · | · | ·
COc1cc(S(=O)(=O)Nc2ccc3c(c2)C(=O)N(C)C3=O)ccc1NC(C)=O | 54 | – | – | – | – | – | 41 | 43
O=c1[nH]c(/C(Cl)=C/c2cc(Cl)ccc2O)nc2cc(Cl)ccc12 | 59 | – | – | – | – | – | 89 | 73
CC(=NN=C(N)N)c1cccc([N+](=O)[O-])c1 | · | · | · | – | · | · | · | ·
SMILES | SENP1 FRET inh | SENP8 block-1 | SENP7 inh | UCH37 DUB inh | SENP6 block | SENP8 block-2 | SENP1 inh conf | SENP1 kin conf
CC1=NC(=O)C(N=Nc2cccc(C(=O)O)c2)N1c1ccccc1 (stereo not drawn) | – | – | – | – | – | – | · | ·
CCOC(=O)c1sc2nc(C)nc(NCc3ccc(F)cc3)c2c1C | 36 | – | – | – | – | – | – | –
O=C(NN=Cc1c[nH]c2ccccc12)c1ccc(Cl)cc1 | · | · | · | – | · | · | · | ·
CCOC(=O)/C=C/c1cc(F)ccc1O | 66 | – | · | · | · | · | 40 | 38
c1ccc(NC2=Nc3cccc4cccc2c34)cc1 | 74 | – | – | – | – | – | 43 | –
CCOC(=O)C1=C(C)N=c2sc(=Cc3cc(Cl)c(OCC(=O)O)c(Cl)c3)c(=O)n2C1c1cccc(OC)c1 (stereo not drawn) | 52 | – | · | · | · | · | 51 | 35
Nc1ccc2c(c1)C/C(=C/c1ccco1)C2=O | – | – | – | – | – | – | · | ·
N#CCSc1ccccc1NC(=O)COc1ccc(-c2nnco2)cc1 | 34 | – | – | – | – | – | – | –
O=C(CNc1cccc(C(F)(F)F)c1)NN=Cc1cccc(Br)c1 | · | · | · | – | · | · | · | ·
